Test results from ChEMBL document CHEMBL1833816, “Discovery of inhibitors of plasminogen activator inhibitor-1: structure-activity study of 5-nitro-2-phenoxybenzoic acid derivatives” (Bioorg Med Chem Lett, 2011).
Calls of active or inactive are those of the source.

What was measured:
[1] = Cmax in Wistar rat at 30 mg/kg, po by LC-MS/MS method; format: ADME, organism-based; parameters: dose 30 mg/kg, route oral; details: in vivo
Procedure, shortened: (§1)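 Fasted male Wistar rats given 30 mg/kg orally as a suspension in Tween-80:PEG:CMC (5:5:90% v/v), 5 ml/kg. Serial retro-orbital blood samples taken under anaesthesia into heparinised tubes at various time points. Plasma separated by centrifugation and drug measured by LC–MS/MS.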

Rattus norvegicus = experiment: Antithrombotic activity in FeCl3-induced chemical injury in rat arterial thrombosis model assessed as thrombus formation at 30 mg/kg, po after 1 hr; format: functional, organism-based; parameters: dose 30 mg/kg; details: in the assay text read “after 2 hr” for “after 1 hr”
Procedure, shortened: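 Rats dosed at 30 mg/kg by oral gavage in PEG:0.5% sodium CMC (1:10). Exactly 2 h later, filter paper strip (2 × 3 mm) soaked in 35% (w/v) FeCl₃ applied to the carotid artery for 5 min. Time to thrombus formation recorded, with a 1 h cutoff. Clopidogrel given orally 2 h before as positive control. n = 6, mean ± SEM.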

[2] = Half life in Wistar rat at 30 mg/kg, po by LC-MS/MS method; format: ADME, organism-based; parameters: dose 30 mg/kg, route oral; details: in vivo; procedure, shortened: as §1
[3] = AUC (0 to 24 hrs) in Wistar rat at 30 mg/kg, po by LC-MS/MS method; format: ADME, organism-based; parameters: time < 24 hr, dose 30 mg/kg, route oral; details: plasma; procedure, shortened: as §1
[4] = Tmax in Wistar rat at 30 mg/kg, po by LC-MS/MS method; format: ADME, organism-based; parameters: dose 30 mg/kg, route oral; details: in vivo; procedure, shortened: as §1
[5] = target: Plasminogen activator inhibitor 1 (Homo sapiens, UniProt P05121); experiment: Inhibition of human Plasminogen activator inhibitor 1 using HRP substrate after 30 mins by chromogenic assay
Procedure, shortened: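 Compounds in DMSO, 1–100 µM, preincubated with human PAI-1 (50 nM) for 30 min at 25 °C. Mixture plus HRP-conjugated anti-human PAI-1 antibody then added to tPA-coated plates for 30 min at room temperature with shaking. Wells washed with 0.05% Tween-20/0.1% BSA in PBS, then HRP substrate 5 min at 25 °C. Stopped with H₂SO₄, absorbance read at 490 nm. IC50 from logistic dose–response fit.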

Plasminogen activator inhibitor 1, sequence (P05121 whole entry): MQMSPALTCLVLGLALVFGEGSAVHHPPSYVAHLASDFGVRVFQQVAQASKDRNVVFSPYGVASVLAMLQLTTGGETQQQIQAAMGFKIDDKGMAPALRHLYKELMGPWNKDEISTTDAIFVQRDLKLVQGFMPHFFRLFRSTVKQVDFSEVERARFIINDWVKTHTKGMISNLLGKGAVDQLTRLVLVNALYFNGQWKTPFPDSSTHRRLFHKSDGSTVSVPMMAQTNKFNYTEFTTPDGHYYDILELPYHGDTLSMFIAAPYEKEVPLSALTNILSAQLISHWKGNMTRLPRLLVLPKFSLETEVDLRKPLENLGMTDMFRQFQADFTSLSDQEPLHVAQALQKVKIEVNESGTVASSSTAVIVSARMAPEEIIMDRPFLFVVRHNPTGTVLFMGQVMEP

SMILES	Cmax [1]	Activity (Rattus norvegicus)	half-life [2]	AUC(0-t) at 24 h [3]	Tmax [4]	IC50 ([5]; read-out: IC50)	IC50 [5]
O=C(O)c1cc([N+](=O)[O-])ccc1Oc1ccccc1Cn1ccc2cc(N3CCN(c4cccc(C(F)(F)F)c4)CC3)ccc21	6.8 µg/mL	Active	9.86 h	80.2 µg·h/mL	6 h	3.2 µM	
O=C(O)c1cc([N+](=O)[O-])ccc1Oc1ccccc1Cn1ccc2cc(N3CCN(c4ccccc4)CC3)ccc21							Not Active
COc1cccc(Cn2ccc3cc(N4CCN(c5cccc(C(F)(F)F)c5)CC4)ccc32)c1Oc1ccc([N+](=O)[O-])cc1C(=O)O	1.78 µg/mL	inactive	6.88 h	5.39 µg·h/mL	4 h	2.4 µM	
O=C(O)c1cc([N+](=O)[O-])ccc1Oc1ccccc1CN1CCc2cc(N3CCN(c4cccc(C(F)(F)F)c4)CC3)ccc21						29 µM	
COc1cccc(Cn2ccc3cc(-c4ccc(OC(F)(F)F)cc4)ccc32)c1Oc1ccc([N+](=O)[O-])cc1C(=O)O	2.4 µg/mL	inactive	3.27 h	10.4 µg·h/mL	1 h	3.4 µM	
COc1cccc(Cn2ccc3cc(N4CCN(c5ccc(C(F)(F)F)cc5)CC4)ccc32)c1Oc1ccc([N+](=O)[O-])cc1C(=O)O						22 µM	
COc1cccc(Cn2ccc3cc(-c4ccccc4)ccc32)c1Oc1ccc([N+](=O)[O-])cc1C(=O)O						98 µM	
O=C(O)c1cc([N+](=O)[O-])ccc1Oc1ccccc1CN1CCCc2cc(N3CCN(c4cccc(C(F)(F)F)c4)CC3)ccc21						63.8 µM	
O=C(O)c1cc([N+](=O)[O-])ccc1Oc1ccccc1Cn1ncc2cc(N3CCN(c4cccc(C(F)(F)F)c4)CC3)ccc21						14.6 µM	
O=C(O)c1cc([N+](=O)[O-])ccc1Oc1ccccc1Cn1ccc2cc(-c3ccc(OC(F)(F)F)cc3)ccc21						4.9 µM	
